{"source": "ChEMBL document CHEMBL4765424", "about": "(Eur J Med Chem, 2020)", "data": [{"test_system": "not listed separately", "assay": "Inhibition of SARS CoV2 C-terminal His6-tagged 3CL protease expressed in Escherichia coli BL21 DE3 using Thr-Ser-Ala-Val-Leu-Gln-pNA as substrate preincubated for 30 mins followed by substrate addition and measured for 20 mins by colorimetric method", "design": "species or system Severe acute respiratory syndrome coronavirus 2", "conditions": "not given", "units": {"IC50": "µM"}, "values": [{"compound": "NC(=O)c1ccc2c(c1)C(=O)C(=O)N2Cc1cc2ccccc2s1", "IC50": 0.053}, {"compound": "CCCN1C(=O)C(=O)c2cc(C(N)=O)ccc21", "IC50": 10.2}, {"compound": "NC(=O)c1ccc2c(c1)C(=O)C(=O)N2Cc1ccc2ccccc2c1", "IC50": 0.045}, {"compound": "NC(=O)Cc1ccc2c(c1)C(=O)C(=O)N2Cc1ccc2ccccc2c1", "IC50": 39.2}, {"compound": "O=C(ON1C(=O)CCC1=O)c1ccc2c(c1)C(=O)C(=O)N2Cc1ccccc1", "IC50": 15.5}, {"compound": "CCCCN1C(=O)C(=O)c2cc(C(N)=O)ccc21", "IC50": 17.8}, {"compound": "CCCCN1C(=O)C(=O)c2cc(I)ccc21", "IC50": 41.8}, {"compound": "NC(=O)c1ccc2c(c1)C(=O)C(=O)N2Cc1ccc2cc(-c3ccccc3)ccc2c1", "IC50": 24.9}, {"compound": "NC(=O)c1ccc2c(c1)C(=O)C(=O)N2Cc1ccc2cc(Br)ccc2c1", "IC50": 0.047}]}, {"test_system": "Severe acute respiratory syndrome coronavirus 2", "assay": "Inhibition of SARS CoV2 C-terminal His6-tagged 3CL protease expressed in Escherichia coli BL21 DE3 at 50 uM using Thr-Ser-Ala-Val-Leu-Gln-pNA as substrate preincubated for 30 mins followed by substrate addition and measured for 20 mins by colorimetric method relative to control", "conditions": "time 50.0 min", "procedure,_shortened": "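Recombinant SARS-CoV-2 3CLpro comes from a synthetic full-length gene expressed in E. coli and purified. The enzyme was preincubated with compound for 30 min at room temperature in 40 mM PBS, 100 mM NaCl, 1 mM EDTA, 0.1% Triton, pH 7.3. TSAVLQ-pNA was then added to 200 μM final. A390 was read every 30 s for 20 min. Line 1 is percent inhibition at 50 μM. IC50s were fitted with a Hill1 function.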", "units": {"inhibition": "%"}, "values": [{"compound": "CN1C(=O)C(=O)c2cc(I)ccc21", "inhibition": 25}, {"compound": "O=C(O)c1ccc2c(c1)C(=O)C(=O)N2Cc1ccc2ccccc2c1", "inhibition": 32}, {"compound": "O=C(O)c1ccc2c(c1)C(=O)C(=O)N2Cc1ccccc1", "inhibition": "< 25"}, {"compound": "CCCCN1C(=O)C(=O)c2cc(C(=O)OC)ccc21", "inhibition": 42}, {"compound": "COC(=O)c1ccc2c(c1)C(=O)C(=O)N2Cc1ccccc1", "inhibition": 45}, {"compound": "CCCCN1C(=O)C(=O)c2cc(C(=O)O)ccc21", "inhibition": "< 25"}, {"compound": "CCCCN1C(=O)C(=O)c2cc(C(=O)ON3C(=O)CCC3=O)ccc21", "inhibition": 47}, {"compound": "O=C1C(=O)N(CN2CCOCC2)c2ccc([N+](=O)[O-])cc21", "inhibition": "< 25"}, {"compound": "O=C1C(=O)N(CN2CCCCC2)c2ccc(F)cc21", "inhibition": "< 25"}, {"compound": "O=C1C(=O)N(CO)c2ccccc21", "inhibition": "< 25"}, {"compound": "CN1C(=O)C(=O)c2cc(C(=O)ON3C(=O)CCC3=O)ccc21", "inhibition": 45}, {"compound": "CN1C(=O)C(=O)c2cc(C(=O)O)ccc21", "inhibition": "< 25"}, {"compound": "COC(=O)c1ccc2c(c1)C(=O)C(=O)N2CN1CCOCC1", "inhibition": 32}, {"compound": "O=C1C(=O)N(CN2CCOCC2)c2ccc(Cl)cc21", "inhibition": "< 25"}, {"compound": "CCCN1C(=O)C(=O)c2cc(C(=O)O)ccc21", "inhibition": "< 25"}, {"compound": "O=C1C(=O)N(CN2CCOCC2)c2ccccc21", "inhibition": "< 25"}, {"compound": "CCCN1C(=O)C(=O)c2cc(I)ccc21", "inhibition": 51}, {"compound": "O=C1C(=O)N(CN2CCOCC2)c2ccc(F)cc21", "inhibition": "< 25"}, {"compound": "CCCN1C(=O)C(=O)c2cc(C(=O)OC)ccc21", "inhibition": 53}, {"compound": "COC(=O)c1ccc2c(c1)C(=O)C(=O)N2C", "inhibition": 53}]}]}
